Laboratory results published in ChEMBL document CHEMBL1144014, “Protein phosphatase inhibitory activity of tautomycin photoaffinity probes evaluated at femto-molar level” (Bioorg Med Chem, 2008).

Molecular target: Serine/threonine-protein phosphatase PP1-gamma catalytic subunit (Homo sapiens, UniProt P36873)
Assay: Inhibition of PP1gamma by firefly bioluminescence assay
Summary of the method: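 Recombinant PP1c (E. coli-expressed), concentration set by titration, diluted to 40 nM in Tris–HCl (pH 8.43) with 0.15% BSA and 4.0 mM DTT (DTT omitted for disulfide-containing probes). Inhibitor diacid (0–40 µM stock dilutions; 0–10 µM in assay) premixed with enzyme. Luciferin phosphate (40 µM, 5 µL) is added. After 6 min, released luciferin is read on an immobilized-luciferase column with photon counting, in triplicate. Ki is fitted with a tight-binding model.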

Sequence of Serine/threonine-protein phosphatase PP1-gamma catalytic subunit (P36873 whole entry): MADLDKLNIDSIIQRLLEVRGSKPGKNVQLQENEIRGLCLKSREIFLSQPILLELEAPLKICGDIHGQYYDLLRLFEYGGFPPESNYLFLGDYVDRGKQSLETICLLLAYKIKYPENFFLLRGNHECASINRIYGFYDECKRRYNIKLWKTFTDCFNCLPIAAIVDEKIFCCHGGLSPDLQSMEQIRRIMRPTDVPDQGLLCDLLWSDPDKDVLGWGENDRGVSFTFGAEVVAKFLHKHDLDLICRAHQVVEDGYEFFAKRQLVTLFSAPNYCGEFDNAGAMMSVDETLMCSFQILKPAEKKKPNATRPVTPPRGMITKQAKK

| SMILES | Ki [nM] |
| --- | --- |
| CO[C@@H]([C@H](O)CC(=O)[C@@H](C)[C@@H](O)CC[C@@H](C)[C@@H]1O[C@]2(CC[C@@H](C)[C@H](CC[C@H](C)/C(C)=N\OCC(=O)Nc3cccc(C(=O)c4ccccc4)c3)O2)CC[C@@H]1C)[C@H](OC(=O)C[C@@H](O)/C(C(=O)O)=C(\C)C(=O)O)C(C)C | 32.5 |
| CO[C@@H]([C@H](O)CC(=O)[C@@H](C)[C@@H](O)CC[C@@H](C)[C@@H]1O[C@]2(CC[C@@H](C)[C@H](CC[C@H](C)/C(C)=N/OCC(=O)NCCSSCCNC(=O)c3ccc(F)c(N=[N+]=[N-])c3)O2)CC[C@@H]1C)[C@H](OC(=O)C[C@@H](O)/C(C(=O)O)=C(\C)C(=O)O)C(C)C | 19.6 |
| CO[C@@H]([C@H](O)CC(=O)[C@@H](C)[C@@H](O)CC[C@@H](C)[C@@H]1O[C@]2(CC[C@@H](C)[C@H](CC[C@H](C)/C(C)=N/OCC(=O)Nc3cccc(C(=O)c4ccccc4)c3)O2)CC[C@@H]1C)[C@H](OC(=O)C[C@@H](O)/C(C(=O)O)=C(\C)C(=O)O)C(C)C | 8 |
| CO[C@@H]([C@H](O)CC(=O)[C@@H](C)[C@@H](O)CC[C@@H](C)[C@@H]1O[C@]2(CC[C@@H](C)[C@H](CC[C@H](C)C(C)=O)O2)CC[C@@H]1C)[C@H](OC(=O)C[C@@H](O)/C(C(=O)O)=C(\C)C(=O)O)C(C)C [TAUTOMYCIN DIACID] | 4.5 |
| CO[C@@H]([C@H](O)CC(=O)[C@@H](C)[C@@H](O)CC[C@@H](C)[C@@H]1O[C@]2(CC[C@@H](C)[C@H](CC[C@H](C)/C(C)=N/OCC(=O)NCCCNC(=O)c3ccc(F)c(N=[N+]=[N-])c3)O2)CC[C@@H]1C)[C@H](OC(=O)C[C@@H](O)/C(C(=O)O)=C(\C)C(=O)O)C(C)C | 3.4 |
| CO[C@@H]([C@H](O)CC(=O)[C@@H](C)[C@@H](O)CC[C@@H](C)[C@@H]1O[C@]2(CC[C@@H](C)[C@H](CC[C@H](C)/C(C)=N\OCC(=O)NCCSSCCNC(=O)c3ccc(F)c(N=[N+]=[N-])c3)O2)CC[C@@H]1C)[C@H](OC(=O)C[C@@H](O)/C(C(=O)O)=C(\C)C(=O)O)C(C)C | 23.9 |
| COc1cc(C2(C(F)(F)F)N=N2)ccc1C(=O)NCCNC(=O)CO/N=C(/C)[C@@H](C)CC[C@@H]1O[C@@]2(CC[C@H]1C)CC[C@H](C)[C@H]([C@H](C)CC[C@H](O)[C@H](C)C(=O)C[C@@H](O)[C@H](OC)[C@H](OC(=O)C[C@@H](O)/C(C(=O)O)=C(\C)C(=O)O)C(C)C)O2 | 49.7 |
| COc1cc(C2(C(F)(F)F)N=N2)ccc1C(=O)NCCNC(=O)CO/N=C(\C)[C@@H](C)CC[C@@H]1O[C@@]2(CC[C@H]1C)CC[C@H](C)[C@H]([C@H](C)CC[C@H](O)[C@H](C)C(=O)C[C@@H](O)[C@H](OC)[C@H](OC(=O)C[C@@H](O)/C(C(=O)O)=C(\C)C(=O)O)C(C)C)O2 | 213 |
| CO[C@@H]([C@H](O)CC(=O)[C@@H](C)[C@@H](O)CC[C@@H](C)[C@@H]1O[C@]2(CC[C@@H](C)[C@H](CC[C@H](C)/C(C)=N\OCC(=O)NCCNC(=O)c3ccc(F)c(N=[N+]=[N-])c3)O2)CC[C@@H]1C)[C@H](OC(=O)C[C@@H](O)/C(C(=O)O)=C(\C)C(=O)O)C(C)C | 8.4 |
| CO[C@@H]([C@H](O)CC(=O)[C@@H](C)[C@@H](O)CC[C@@H](C)[C@@H]1O[C@]2(CC[C@@H](C)[C@H](CC[C@H](C)/C(C)=N/OCC(=O)NCCNC(=O)c3ccc(F)c(N=[N+]=[N-])c3)O2)CC[C@@H]1C)[C@H](OC(=O)C[C@@H](O)/C(C(=O)O)=C(\C)C(=O)O)C(C)C | 17.3 |
